What is called IC50 is the concentration needed to halve the response being measured. Broadly, the inhibition is the drop in the measured response relative to a control, in per cent.

For assay [1], the system named is MCF7. Description: Cytotoxicity against human MCF7 cells after 72 hrs by MTS assay. The conditions noted are these: MCF7, 72 h. On the technique in general: Tetrazolium assays rely on reduction of a dye to a coloured formazan, in cell work by metabolically active cells.
For assay [2], the system named is MCF7. Description: Cytotoxicity against human MCF7 cells assessed as cell viability at 25 uM after 72 hrs by MTS assay. The note with it: MCF7, 72 h.
For assay [3], the system named is HepG2. The assay is described as follows: Cytotoxicity against human HepG2 cells at 25 uM after 72 hrs by MTS assay.
The test system of assay [4] is HepG2. Description: Cytotoxicity against human HepG2 cells assessed as cell viability at 25 uM after 24 hrs by MTS assay. The conditions noted are these: HepG2, 24 h, read-out: Activity. It is filed as functional.
The subject of assay [5] is MCF7. Description: Cytotoxicity against human MCF7 cells at 25 uM after 72 hrs by MTS assay.
Assay [6] concerns HT-29. The assay is described as follows: Cytotoxicity against human HT-29 cells at 25 uM after 72 hrs by MTS assay.
The subject of assay [7] is Nucleic Acid. The assay is described as follows: Binding affinity to DNA by ethidium bromide staining-based FID assay. On the set-up: concentration or dose not given beside the values.
Assay [8] concerns the target T1, DNA topoisomerase 1 (Homo sapiens) (UniProt P11387).
T1 sequence (whole entry): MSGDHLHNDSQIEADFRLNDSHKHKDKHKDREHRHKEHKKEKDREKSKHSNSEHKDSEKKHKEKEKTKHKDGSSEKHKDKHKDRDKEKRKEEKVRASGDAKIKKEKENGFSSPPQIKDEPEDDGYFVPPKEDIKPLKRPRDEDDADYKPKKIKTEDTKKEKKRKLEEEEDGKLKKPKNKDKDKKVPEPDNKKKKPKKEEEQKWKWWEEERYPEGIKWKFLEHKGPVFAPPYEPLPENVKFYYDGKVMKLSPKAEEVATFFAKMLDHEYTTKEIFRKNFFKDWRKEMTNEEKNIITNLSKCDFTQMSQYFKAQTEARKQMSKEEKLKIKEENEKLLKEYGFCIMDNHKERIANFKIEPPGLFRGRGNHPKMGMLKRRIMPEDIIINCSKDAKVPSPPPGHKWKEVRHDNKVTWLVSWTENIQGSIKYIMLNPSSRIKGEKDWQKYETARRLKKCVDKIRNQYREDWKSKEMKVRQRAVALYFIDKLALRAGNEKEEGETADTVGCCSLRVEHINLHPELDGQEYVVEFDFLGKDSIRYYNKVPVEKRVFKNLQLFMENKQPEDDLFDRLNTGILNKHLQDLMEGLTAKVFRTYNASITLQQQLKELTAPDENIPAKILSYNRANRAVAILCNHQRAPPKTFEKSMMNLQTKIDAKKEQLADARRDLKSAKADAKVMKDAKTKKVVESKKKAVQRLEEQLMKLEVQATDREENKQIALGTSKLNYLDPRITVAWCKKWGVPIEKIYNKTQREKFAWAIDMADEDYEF
Description: Inhibition of human recombinant DNA topoisomerase 1-mediated DNA cleavage assessed as decrease in relaxation of supercoiled plasmid substrate DNA at 100 uM after 30 mins by agarose gel electrophoresis.

Assay [9] has as its system HT-29. Description: Cytotoxicity against human HT-29 cells after 72 hrs by MTS assay. The conditions noted are these: HT-29, 72 h.
In assay [10] the target is DNA topoisomerase 2-alpha (Homo sapiens) (UniProt P11388). Description: Inhibition of human recombinant DNA topoisomerase 2alpha-mediated DNA cleavage assessed as decrease in relaxation of supercoiled plasmid substrate DNA at 100 uM after 30 mins by agarose gel electrophoresis.
The test system of assay [11] is HT-29. Description: Cytotoxicity against human HT-29 cells assessed as cell viability at 25 uM after 72 hrs by MTS assay. The conditions noted are these: HT-29, 72 h.
Assay [12] deals with HepG2. The assay is described as follows: Cytotoxicity against human HepG2 cells after 72 hrs by MTS assay. The conditions noted are these: HepG2, 72 h.
Assay [13] relates to MCF7. The assay is described as follows: Cytotoxicity against human MCF7 cells assessed as cell viability at 100 uM after 72 hrs by MTS assay. The conditions noted are these: MCF7, 72 h.
In assay [14] the test system is HepG2. The assay is described as follows: Cytotoxicity against human HepG2 cells assessed as cell viability at 100 uM after 72 hrs by MTS assay. The note with it: HepG2, 72 h.
Assay [15] concerns HT-29. Description: Cytotoxicity against human HT-29 cells assessed as cell viability at 100 uM after 72 hrs by MTS assay. The conditions noted are these: HT-29, 72 h.
Assay [16] can be described thus: Cytotoxicity against human CRL7761 cells after 3 days by MTS assay. Type of assay: cell-based. The note with it: 72 h. In a few lines:
(§1)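 Non-tumour cells were CRL-7761 human skin, Vero monkey kidney (DMEM high glucose, 5% FBS, 10 mM HEPES) and NIH/3T3 mouse (DMEM, 10% calf serum). Cells were seeded, left 24 h, then switched to serum-free DMEM-F12 with albumin, transferrin and insulin, with or without compound. Exposure was 3 days at 37 °C.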

A short description of assay [17]: Cytotoxicity against mouse NIH/3T3 cells after 3 days by MTS assay. It is filed as cell-based. The note with it: NIH3T3, 72 h. In outline:
as §1

Assay [18] relates to Vero. The assay is described as follows: Cytotoxicity against african green monkey Vero cells after 3 days by MTS assay. Type of assay: cell-based. The note with it: Chlorocebus sabaeus, 72 h. In outline: as §1

Sequence of DNA topoisomerase 2-alpha (Homo sapiens) (P11388 whole entry): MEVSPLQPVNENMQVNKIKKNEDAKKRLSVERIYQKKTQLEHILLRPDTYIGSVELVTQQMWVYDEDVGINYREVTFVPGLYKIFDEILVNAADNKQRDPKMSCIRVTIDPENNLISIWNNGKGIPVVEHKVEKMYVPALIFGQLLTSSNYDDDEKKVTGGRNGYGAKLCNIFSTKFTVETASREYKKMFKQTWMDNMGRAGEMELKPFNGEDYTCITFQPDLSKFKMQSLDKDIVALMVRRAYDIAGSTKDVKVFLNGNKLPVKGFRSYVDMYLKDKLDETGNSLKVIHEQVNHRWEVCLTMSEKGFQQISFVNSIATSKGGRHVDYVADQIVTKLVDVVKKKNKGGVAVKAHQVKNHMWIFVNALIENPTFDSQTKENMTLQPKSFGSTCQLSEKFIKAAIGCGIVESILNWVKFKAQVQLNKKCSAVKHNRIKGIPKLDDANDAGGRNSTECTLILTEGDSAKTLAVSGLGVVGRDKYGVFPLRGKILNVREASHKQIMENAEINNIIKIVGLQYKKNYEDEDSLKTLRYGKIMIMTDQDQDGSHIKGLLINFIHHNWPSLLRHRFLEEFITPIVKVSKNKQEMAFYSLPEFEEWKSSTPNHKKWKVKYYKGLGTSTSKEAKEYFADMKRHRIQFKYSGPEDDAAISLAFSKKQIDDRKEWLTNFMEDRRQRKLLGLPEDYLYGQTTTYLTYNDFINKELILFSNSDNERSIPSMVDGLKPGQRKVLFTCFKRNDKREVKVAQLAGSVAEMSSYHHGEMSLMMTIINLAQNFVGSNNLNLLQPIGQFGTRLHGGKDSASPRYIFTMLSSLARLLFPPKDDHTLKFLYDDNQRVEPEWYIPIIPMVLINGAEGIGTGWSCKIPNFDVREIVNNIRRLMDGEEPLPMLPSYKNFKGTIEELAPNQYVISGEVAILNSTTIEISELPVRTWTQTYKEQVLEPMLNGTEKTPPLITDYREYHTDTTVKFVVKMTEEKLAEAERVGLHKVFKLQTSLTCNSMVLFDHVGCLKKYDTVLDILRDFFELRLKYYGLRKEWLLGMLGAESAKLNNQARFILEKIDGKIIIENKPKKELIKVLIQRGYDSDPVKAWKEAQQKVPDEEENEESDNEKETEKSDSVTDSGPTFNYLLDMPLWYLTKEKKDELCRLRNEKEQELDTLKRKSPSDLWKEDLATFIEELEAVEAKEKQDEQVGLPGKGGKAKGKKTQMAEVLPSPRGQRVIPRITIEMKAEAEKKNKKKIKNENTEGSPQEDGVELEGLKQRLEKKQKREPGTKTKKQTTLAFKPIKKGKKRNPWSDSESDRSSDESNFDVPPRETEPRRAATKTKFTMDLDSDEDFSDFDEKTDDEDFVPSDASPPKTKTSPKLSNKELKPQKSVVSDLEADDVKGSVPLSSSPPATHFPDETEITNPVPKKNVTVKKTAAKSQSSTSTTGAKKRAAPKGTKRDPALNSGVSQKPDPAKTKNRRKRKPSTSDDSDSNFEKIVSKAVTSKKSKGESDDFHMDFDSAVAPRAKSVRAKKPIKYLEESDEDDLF

With `C[C@@H]1O[C@@H](OCC#Cc2c(-c3ccccc3)sc3ccccc23)C[C@H](N)[C@H]1O`, the IC50 in [1] is 15.8 µM; in assay [9], 10.9 µM; in [12], 17.2 µM. Besides, the viability at 25 µM in assay [2] was 2%; in [4], 2%; in assay [11], less than 1%. The Activity in assay [3] is 100%; in [5], 100%; in [6] it was 100%; in assay [7], 73.6%. Also, the figures for the inhibition in assay [8] and in [10] were 32.2% and 22.2%, respectively.
Take `Ic1c(-c2ccccc2)[nH]c2ccccc12`: the viability at 100 µM in [13] is 103%; in [14] it was 91%; in [15] it was 91%.
Turning to `OCC#Cc1c(-c2ccccc2)sc2ccccc12`, the viability at 25 µM in assay [2] was determined as 90%; in assay [4] it was 97%; in [11] it was 68%. Further, the viability at 100 µM worked out at 37% in assay [13], 17% in assay [14] and 8% in assay [15].
On to `c1ccc(-c2cc3ccccc3[nH]2)cc1` [2-PHENYL-1H-INDOLE], for which the figures for the viability at 100 µM in [13], in [14] and in assay [15] were 72%, 71% and 75%, respectively.
For `C#CCO[C@H]1C[C@H](N)[C@H](O)[C@H](C)O1`, the viability at 100 µM in assay [13] was 109%; in [14] it was 101%; in assay [15] it was 96%.
With `C[C@@H]1O[C@@H](OCC#Cc2c(-c3ccccc3)[nH]c3ccccc23)C[C@H](N)[C@@H]1O`, the IC50 in assay [1] came out at 15.9 µM; in assay [9], 14 µM; in assay [12], 12.9 µM. Moreover, the viability at 25 µM in assay [2], in [4] and in assay [11] was less than 1% throughout. Further, the Activity in assay [3] was determined as 100%; in assay [5], 100%; in assay [6] it was 100%; in [7] it was 76.7%. For the same compound, the inhibition in assay [8] stood at 8.8%; in assay [10] it was 7.1%.
For `C[C@@H]1O[C@@H](OCC#Cc2c(-c3ccccc3)oc3ccccc23)CC[C@@H]1N`, the IC50 in [1] is 10.3 µM; in [16] it was greater than 25 µM; in assay [17] it was 3.7 µM; in assay [18] it was 10.9 µM; in assay [9] it was 6.5 µM; in [12], 7.9 µM. The viability at 25 µM in [2], in assay [4] and in assay [11] was less than 1% throughout. Also, the Activity in assay [3] is 100%; in assay [5], 100%; in assay [6], 100%; in assay [7], 68.5%. The inhibition is 20.2% in assay [8] and 0% in [10].
In the case of `Cc1ccc(S(=O)(=O)n2c(-c3ccccc3)c(C#CCO)c3ccccc32)cc1`, the viability at 25 µM in assay [2] came out at 87%; in [4], 58%; in assay [11], 26%. The Activity in assay [3], in assay [5] and in [6] was 100% throughout. For the same compound, the viability at 100 µM in [13] was found to be 55%; in [14], 37%; in assay [15], 9%.
As to `Cc1ccc(S(=O)(=O)n2c(-c3ccccc3)cc3ccccc32)cc1`, the viability at 25 µM in assay [4] was 54%; in assay [11] it was 39%. In addition, the viability at 100 µM in assay [13] was 71%; in assay [14] it was 37%; in [15], 12%.
On to `C[C@@H]1O[C@@H](OCC#Cc2c(-c3ccccc3)sc3ccccc23)CC[C@@H]1N`, for which the IC50 in [1] is 7.1 µM; in assay [16], greater than 25 µM; in [17], 9.8 µM; in assay [18], 18.1 µM; in assay [9] it was 5.9 µM; in assay [12], 8.8 µM. In addition, the viability at 25 µM in assay [2], in assay [4] and in assay [11] was less than 1% throughout. Further, the Activity in assay [3] was determined as 100%; in [5], 100%; in assay [6], 100%; in assay [7], 79.9%. Besides, the inhibition is 7.9% in [8] and 16.4% in assay [10].
For `Ic1c(-c2ccccc2)oc2ccccc12`, the viability at 100 µM came out at 128% in [13], 84% in assay [14] and 97% in assay [15].
For `OCC#Cc1c(-c2ccccc2)[nH]c2ccccc12`, the viability at 25 µM in [2] came to 121%; in assay [4], 87%; in assay [11] it was 81%. The Activity in [3], in [5] and in [6] was 100% in each case. For the same compound, the viability at 100 µM in [13] came out at 109%; in assay [14], 87%; in assay [15], 79%.
For the compound `C#CCO[C@H]1C[C@H](N)[C@@H](O)[C@H](C)O1`, the figures for the viability at 100 µM in assay [13], in assay [14] and in assay [15] were 123%, 105% and 91%, respectively.
For `C#CCO[C@H]1CC[C@H](N)[C@H](C)O1` the same measures were 107%, 112% and 99%.
On to `OCC#Cc1c(-c2ccccc2)oc2ccccc12`, for which the figures for the viability at 25 µM in assay [2], in assay [4] and in [11] were 86%, 88% and 86%, respectively. Moreover, the viability at 100 µM was 2% in assay [13], less than 1% in assay [14] and less than 1% in [15].
Turning to `c1ccc(-c2cc3ccccc3s2)cc1`, the viability at 100 µM came to 113% in [13], 88% in assay [14] and 81% in assay [15].
Consider `c1ccc(-c2cc3ccccc3o2)cc1`, for which the viability at 100 µM came to 107% in assay [13], 88% in assay [14] and 80% in assay [15].
`Cc1ccc(S(=O)(=O)n2c(-c3ccccc3)c(I)c3ccccc32)cc1`: the viability at 100 µM in assay [13] stood at 114%; in assay [14], 90%; in assay [15], 82%.
Turning to `C[C@@H]1O[C@@H](OCC#Cc2c(-c3ccccc3)sc3ccccc23)C[C@H](N)[C@@H]1O`, the IC50 came to 7.1 µM in assay [1]; 22.2 µM in assay [16]; 5.7 µM in [17]; 9.4 µM in assay [18]; 2.6 µM in assay [9]; 6 µM in [12]. The viability at 25 µM in assay [2], in assay [4] and in assay [11] was less than 1% each time. Moreover, the Activity in assay [3] stood at 100%; in assay [5] it was 100%; in assay [6] it was 100%; in assay [7] it was 67.5%. Further, the inhibition was determined as 36.9% in assay [8] and 5.8% in [10].

Values taken from ChEMBL document CHEMBL1641417, “Cytotoxicity and topoisomerase I/II inhibition of glycosylated 2-phenyl-indoles, 2-phenyl-benzo[b]thiophenes and 2-phenyl-benzo[b]furans” (Bioorg Med Chem, 2011).
